Most compounds without a hit are left out; they make up all but 3.9% or so of the library.
core dimer inh: HCV core protein dimerization inhibition; TR-FRET GST/Flag-core106 dimerization, 1536-well; inhibition, % at 5 µM; 0.33% of 300,000 active;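 active = inhibition above the mean of all tested compounds plus 3 SD, set per screening campaign, cut at about 45% in these data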
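Assay system: tagged HCV core106 pair (GST and Flag); medium: KF-containing HEPES buffer, pH 7.45, DTT, CHAPS, BSA; also added: Eu donor and XL665 acceptor anti-tag antibodies; dosing: 5 µM single dose; timing: compound-protein-antibody incubation 4 h at 22.5 °C; signal: TR-FRET 671 and 617 nm emission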
HSF1 activator: increases HSF-1 driven luciferase reporter signal | AID 504408 | activation, % at 9 µM | 1.7% of 300,000 active | NIH3T3-HGL HSF-1 luciferase reporter, MG132, 8 h; 100% = twice DMSO control signal;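 active = mean replicate activation of at least 50% with a set share of replicates each reaching 50%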;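 note: 0% = median of the neutral control wells and 100% = twice that signal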
FID counter: counter-screen for HCV NS3 helicase inhibitors: DNA intercalator displacement | DNA fluorescent intercalator displacement, fluorescence | inhibition, % at 7.9 µM | 0.17% of 290,000 active | AID 1845; in the data active = inhibition above about 37%;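 note: 0% = vehicle and 100% = reference compound; higher means more ethidium bromide displaced from hairpin DNA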
HCV NS3 hel inh: HCV NS3 helicase inhibition; 0.56% of 290,000 active; NS3 helicase DNA unwinding, Cy5 molecular beacon fluorescence; inhibition, % at 10.9 µM;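 active = inhibition above the mean of all tested compounds plus 3 SD, set per campaign, cut at about 35% in these data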;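 note: 0% = DMSO wells and 100% = thioflavine S control wells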
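Compound dosing – single dose, 10.9 µM nominal final, DMSO 0.8% final · System – NS3 helicase fragment of HCV · Buffer or medium – MOPS pH 6.5, MgCl2, DTT, Tween20, BSA · Signal – Cy5 beacon fluorescence read at start and 1 h · Also added – annealed dual-labelled DNA beacon duplex, ATP-started · Schedule – 1 h at 25 °C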
HSP90 inh: HSP90 refolding inhibition in rabbit reticulocyte lysate | luciferase refolding luminescence, 3 h | inhibition, % at 5.6 µM | 0.91% of 290,000 active;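 active = inhibition above the screen-wide mean plus 3 SD, computed separately per campaign, cut at about 16% in these data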;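 note: 0% = DMSO wells and 100% = 60 µM geldanamycin wells; inhibitors lower the luminescence because luciferase stays unfolded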
HSF1 inhib: HSF1 inhibition; AID 2098; NIH3T3-HGL HSE-luciferase, MG132-induced, luminescence 8 h; hits give low values; 0.77% of 300,000 active; activity change, negative = inhibition, % at 7.5 µM (by protocol);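 active = more than half of replicate wells show activity change below -50%, luminescence cut by over half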;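 note: luciferase reports HSF-1 transcriptional activity via heat shock element; 0% = median of DMSO wells and -100% = zero luminescence signal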
* = called active by the depositor; . = no result shown.

SMILES	core dimer inh	HSF1 activator	FID counter	HCV NS3 hel inh	HSP90 inh	HSF1 inhib
COc1ccc(OCCN(C)Cc2c(O)ccc3ccccc23)cc1	-3	130*	-4	-7	6	99
Cc1cc(NC(=O)CCC(=O)N(c2cccc(F)c2)C(C(=O)NC2CCCC2)c2ccccc2)no1 (stereo unspecified)	9	-4	-44	-9	-5	4
OCC[C@@H]1C[C@@H](O)[C@H](O)[C@]2(Cc3ccccc3CCO2)O1	-7	-9	-3	6	-5	-4
C#CCSc1nnc(-c2cccc3ccccc23)o1	-1	69*	-10	-2	-2	41
CN(C)S(=O)(=O)c1ccc(NC(=O)CSc2nc3ccccc3n2-c2ccccc2)cc1	17	13	-17	-7	1	9
O=C(CSc1nc2ccccc2n1Cc1ccccc1)N/N=C/c1ccco1	7	.	-22	-7	1	.
O=C(Oc1ccc(/C=N/Nc2ccccc2)cc1)c1ccccc1	15	20	-3	-9	-6	11
CCC(=O)Nc1c(S(=O)(=O)c2ccccc2)c2nc3ccccc3nc2n1C(C)c1ccccc1 (stereo unspecified)	15	83*	-23	-2	-2	41
COc1ccccc1OCc1ccc(C(=O)NCc2cccnc2)o1	3	6	-6	-2	-1	2
CC(=O)OCC(=O)[C@@]1(O)[C@H](C)C[C@H]2[C@@H]3CCC4=CC(=O)C=C[C@]4(C)[C@@]3(F)[C@@H](O)C[C@@]21C	-11	-50	-34	-3	2	-42
O=C(CCCc1ccccc1)N1CCc2ccccc21	3	59*	-20	-17	5	30
CCCCNC(=S)NNC(=O)c1csc(C(C)C)c1	-2	40	-5	-4	-3	24
CC(C)[C@H](NC(=O)N1CCn2c1nc1ccccc12)C(=O)NC1CCCCC1	-6	-5	-39	31	2	-3
CC(C)CC(=O)N1CCN(S(=O)(=O)c2ccc(F)cc2)CC1	-4	14	-6	-1	0	6
CC/C(=N\NC(=O)Cc1ccc(Br)cc1)c1cccs1	.	19	-20	-1	1	-7
CCOC(=O)C(=Cc1ccc(-n2ccnc2)cc1)C(=O)OCC	-4	128*	-6	-5	1	72
COC(=O)CCCn1nc(NC(=O)c2ccco2)cc1C	-1	-1	-6	4	1	-11
C/C(=N\NC(N)=O)c1ccc(-n2ccnc2)cc1	5	-2	-1	-5	-5	-5
CCC(C)(C(=O)NC1CCCC1)N(CC1CCCO1)C(=O)c1ccc2c(c1)OCO2 (stereo unspecified)	-2	-3	-30	20	8	0
Cc1ccc2c(COC(=O)c3ccccc3Cl)cc(=O)oc2c1	2	101*	-9	7	-4	55
CCOc1ccc(NC(=O)c2ccco2)c([N+](=O)[O-])c1	-3	54*	5	-1	-5	24
CCc1nc2nc(C)c(NS(=O)(=O)c3ccc(C)c(C)c3)c(=O)n2[nH]1	11	12	-11	15	-1	0
CCOC(=O)N1CCN(C(=O)CS(=O)(=O)c2cn(Cc3ccc(F)cc3)c3ccccc23)CC1	12	96*	.	.	.	70
CCn1c(-c2cc(-c3ccccc3)sc2N)n[nH]c1=S	-13	64*	-11	-11	-3	29
Cc1cc(NCc2ccccn2)n2ncc(-c3ccccc3)c2n1	0	76*	-8	-7	-1	39
SMILES	core dimer inh	HSF1 activator	FID counter	HCV NS3 hel inh	HSP90 inh	HSF1 inhib
Nc1cccc(C2=Nc3cccc4cccc(c34)N2)c1	72*	-4	-5	12	0	-4
CN1C(=O)S/C(=C\c2ccccc2OCc2ccc(C(=O)O)cc2)C1=O	18	3	-31	11	3	4
Cc1nnc(N/N=C/c2cccc(OCc3ccc(Cl)c(Cl)c3)c2)n1N	-10	128*	0	-1	8	83
COc1cc([C@@H]2c3cc4c(cc3[C@H](O)[C@H]3COC(=O)[C@H]23)OCO4)cc(OC)c1OC	-1	-74	-17	-3	3	-69*
Cc1ccc(NNC(=O)c2ccno2)c(C)c1	0	68*	-1	-1	2	19
O=C(CN1C(=O)c2ccccc2S1(=O)=O)c1ccc(F)cc1	-2	-43	-4	-7	2	-37
O=C(Nc1ccc(Cl)cc1)N1CCc2ccccc2C1	4	80*	-8	0	0	42
CCOc1ccc(NC(=O)CC2Nc3ccccc3NC2=O)cc1 (stereo unspecified)	2	10	-5	-5	-1	-3
Cc1scc(C(=O)O)c1-c1c(C(=O)O)csc1C	-5	-3	2	-5	-4	-5
FC(F)(F)c1cccc(NC(=S)NCc2ccccn2)c1	-5	57*	4	-1	0	22
Cc1ccc(C)c(NC(=O)CS(=O)(=O)c2cn(C)c3ccccc23)c1	0	54*	-12	7	1	29
COc1cc2c3c(c1OC)C1(C=CC(=O)C=C1)CC3N(C(=O)c1ccccc1)CC2 (stereo unspecified)	-4	55*	-30	7	5	25
Cc1cccc(C(=O)NC2CC3CCCC(C2)N3Cc2ccccc2)c1 (stereo unspecified)	-4	6	6	12	6	3
Cc1cc(C)nc(NC(=O)c2ccc(Cl)c([N+](=O)[O-])c2)n1	0	19	0	1	-2	-8
S=c1[nH]nc(-c2ccco2)n1/N=C/c1ccc(Cl)cc1Cl	3	-8	-6	9	1	-4
COC(=O)CCS(=O)(=O)c1nc(-c2ccccc2)cc(C(F)(F)F)n1	4	-94	-7	-1	1	-94*
Cc1cccn2c(=O)nc(SCC(=O)N3N=C(c4cccs4)CC3c3ccc(F)cc3)nc12 (stereo unspecified)	.	95*	.	.	.	50
CCN1CCN(c2cc(C)c3cc(NC(=S)NCCCN4CCc5ccccc5C4)ccc3n2)CC1	-1	-4	32	-73	4	0
Cc1oc(-c2ccc(Cl)cc2)nc1CN1CCC(C(=O)NCCCN2CCCC(C)C2)CC1 (stereo unspecified)	-2	-2	28	-26	-3	-11
CCN(CC(=O)Nc1c(F)cccc1F)C(=O)/C=C/c1ccc2ccccc2n1	75*	-1	.	.	.	-1
